Measurements as given in ChEMBL document CHEMBL4196006, “Aryl thiosemicarbazones for the treatment of trypanosomatidic infections” (Eur J Med Chem, 2018).
The source made the active and inactive calls. The rule behind the calls is not given here.

Legend:
[1] = molecular target: T1, CYP1A2 (Homo sapiens, UniProt P05177); assay: Inhibition of human microsomal CYP1A2 expressed in baculovirus infected BTI-TN-5B1-4 cells at 10 uM incubated for 30 mins by luciferase assay relative to control; type: ADME
T1 sequence (P05177 whole entry): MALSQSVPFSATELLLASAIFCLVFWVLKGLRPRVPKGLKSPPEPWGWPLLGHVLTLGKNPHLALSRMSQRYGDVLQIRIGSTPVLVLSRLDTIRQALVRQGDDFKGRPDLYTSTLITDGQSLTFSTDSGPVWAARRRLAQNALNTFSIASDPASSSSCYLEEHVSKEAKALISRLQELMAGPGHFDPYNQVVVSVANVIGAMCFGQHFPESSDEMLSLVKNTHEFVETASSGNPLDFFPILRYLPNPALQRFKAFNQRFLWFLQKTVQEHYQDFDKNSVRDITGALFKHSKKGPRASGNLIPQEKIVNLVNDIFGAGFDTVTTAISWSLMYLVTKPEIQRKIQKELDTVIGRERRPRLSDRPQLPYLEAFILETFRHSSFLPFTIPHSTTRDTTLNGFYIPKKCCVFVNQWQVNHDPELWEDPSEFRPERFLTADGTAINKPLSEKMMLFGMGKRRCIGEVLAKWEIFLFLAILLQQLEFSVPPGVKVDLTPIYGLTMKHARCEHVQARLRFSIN
In short: (§1)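 CYP1A2, 2C9, 2C19, 2D6 and 3A4 in microsomes from baculovirus-infected insect cells, each with a P450-Glo luminogenic substrate. Inhibition read as loss of light; single-point at 10 μM, triplicate.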

[2] = molecular target: T2, Pteridine reductase, putative (Trypanosoma brucei) (UniProt Q581W1); assay: Inhibition of Trypanosoma brucei PTR1 at 50 uM using H2B as substrate in presence of NADPH by photometric analysis relative to control
T2 sequence (whole entry): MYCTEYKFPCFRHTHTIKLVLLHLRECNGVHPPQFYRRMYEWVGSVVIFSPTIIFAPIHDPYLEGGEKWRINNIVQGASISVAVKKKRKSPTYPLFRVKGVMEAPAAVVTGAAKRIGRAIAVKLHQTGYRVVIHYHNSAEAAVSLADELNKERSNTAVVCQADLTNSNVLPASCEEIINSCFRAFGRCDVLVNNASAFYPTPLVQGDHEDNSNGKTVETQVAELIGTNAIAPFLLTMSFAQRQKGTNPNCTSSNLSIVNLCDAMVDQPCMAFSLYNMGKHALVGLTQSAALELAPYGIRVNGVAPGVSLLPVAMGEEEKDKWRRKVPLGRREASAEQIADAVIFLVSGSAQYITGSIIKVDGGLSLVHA

[3] = molecular target: CYP3A4 (Homo sapiens, UniProt P08684); assay: Inhibition of human microsomal CYP3A4 expressed in baculovirus infected BTI-TN-5B1-4 cells at 10 uM incubated for 30 mins by luciferase assay relative to control; type: ADME; in short: as §1
CYP3A4, sequence (P08684 whole entry): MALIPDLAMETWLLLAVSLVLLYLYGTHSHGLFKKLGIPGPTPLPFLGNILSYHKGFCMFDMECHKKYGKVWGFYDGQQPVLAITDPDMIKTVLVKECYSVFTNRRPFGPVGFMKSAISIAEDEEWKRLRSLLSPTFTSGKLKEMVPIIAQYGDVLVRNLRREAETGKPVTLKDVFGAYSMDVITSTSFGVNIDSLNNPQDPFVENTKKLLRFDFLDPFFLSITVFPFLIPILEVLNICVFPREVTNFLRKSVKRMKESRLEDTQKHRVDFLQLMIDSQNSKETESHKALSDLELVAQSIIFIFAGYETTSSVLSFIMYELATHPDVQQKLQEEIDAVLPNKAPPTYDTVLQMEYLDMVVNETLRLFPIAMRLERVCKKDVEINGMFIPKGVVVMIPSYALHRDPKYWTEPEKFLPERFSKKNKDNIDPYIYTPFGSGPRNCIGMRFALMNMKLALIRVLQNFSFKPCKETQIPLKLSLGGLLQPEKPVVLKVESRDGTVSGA

[4] = molecular target: hERG (KCNH2) (Homo sapiens, UniProt Q12809); assay: Inhibition of human ERG at 10 uM incubated for 2 hrs by fluorescence polarisation assay relative to control
hERG (KCNH2), sequence (Q12809 whole entry): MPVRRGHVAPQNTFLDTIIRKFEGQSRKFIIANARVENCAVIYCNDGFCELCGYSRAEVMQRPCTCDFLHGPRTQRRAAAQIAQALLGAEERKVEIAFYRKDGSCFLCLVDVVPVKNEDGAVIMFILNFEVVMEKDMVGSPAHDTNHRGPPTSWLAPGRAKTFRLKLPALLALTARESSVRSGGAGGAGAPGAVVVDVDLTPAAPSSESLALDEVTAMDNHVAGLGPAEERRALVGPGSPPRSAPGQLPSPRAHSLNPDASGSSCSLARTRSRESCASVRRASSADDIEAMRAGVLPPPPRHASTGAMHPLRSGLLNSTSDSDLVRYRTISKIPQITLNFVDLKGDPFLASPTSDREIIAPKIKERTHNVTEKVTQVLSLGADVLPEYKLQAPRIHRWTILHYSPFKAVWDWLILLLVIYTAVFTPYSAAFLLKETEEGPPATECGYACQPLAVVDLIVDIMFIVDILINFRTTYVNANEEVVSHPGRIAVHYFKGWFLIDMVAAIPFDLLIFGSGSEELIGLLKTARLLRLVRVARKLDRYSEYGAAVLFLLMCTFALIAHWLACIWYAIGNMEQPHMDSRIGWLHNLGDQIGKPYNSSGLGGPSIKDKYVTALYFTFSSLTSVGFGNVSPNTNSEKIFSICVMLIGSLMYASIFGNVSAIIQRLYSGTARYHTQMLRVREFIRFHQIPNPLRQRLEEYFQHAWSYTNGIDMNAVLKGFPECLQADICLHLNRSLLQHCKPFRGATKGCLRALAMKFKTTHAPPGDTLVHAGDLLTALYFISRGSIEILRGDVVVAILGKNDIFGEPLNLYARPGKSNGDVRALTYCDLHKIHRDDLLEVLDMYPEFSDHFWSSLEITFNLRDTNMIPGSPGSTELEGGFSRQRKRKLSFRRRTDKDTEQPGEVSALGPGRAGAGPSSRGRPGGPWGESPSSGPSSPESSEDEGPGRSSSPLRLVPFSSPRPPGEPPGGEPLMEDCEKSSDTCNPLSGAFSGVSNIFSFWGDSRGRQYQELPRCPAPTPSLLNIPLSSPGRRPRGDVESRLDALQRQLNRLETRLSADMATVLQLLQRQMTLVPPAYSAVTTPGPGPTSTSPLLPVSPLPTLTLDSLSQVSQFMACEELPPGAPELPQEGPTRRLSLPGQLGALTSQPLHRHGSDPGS

[5] = molecular target: CYP2C9 (Homo sapiens, UniProt P11712); assay: Inhibition of human microsomal CYP2C9 expressed in baculovirus infected BTI-TN-5B1-4 cells at 10 uM incubated for 30 mins by luciferase assay relative to control; type: ADME; in short: as §1
CYP2C9, sequence (P11712 whole entry): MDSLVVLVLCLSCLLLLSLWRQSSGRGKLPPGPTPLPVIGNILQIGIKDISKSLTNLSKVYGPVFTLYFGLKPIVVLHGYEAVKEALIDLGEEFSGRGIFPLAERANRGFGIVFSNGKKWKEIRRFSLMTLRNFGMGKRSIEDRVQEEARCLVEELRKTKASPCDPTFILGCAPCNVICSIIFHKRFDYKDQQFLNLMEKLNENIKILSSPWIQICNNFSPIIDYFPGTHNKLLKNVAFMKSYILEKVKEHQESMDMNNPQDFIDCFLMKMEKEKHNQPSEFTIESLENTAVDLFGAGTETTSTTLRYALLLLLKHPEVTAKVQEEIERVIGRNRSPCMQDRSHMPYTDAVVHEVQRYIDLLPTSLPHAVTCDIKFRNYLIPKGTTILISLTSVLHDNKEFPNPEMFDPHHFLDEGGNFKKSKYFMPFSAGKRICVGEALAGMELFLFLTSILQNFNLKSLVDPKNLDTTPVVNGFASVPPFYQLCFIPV

[6] = molecular target: Aurora kinase B (Homo sapiens, UniProt Q96GD4); assay: Inhibition of recombinant full-length human aurora B kinase expressed in baculovirus system at 10 uM using MBP as substrate incubated for 45 mins by ADP-glo kinase assay; conditions: probe MBP
Aurora kinase B, sequence (Q96GD4 whole entry): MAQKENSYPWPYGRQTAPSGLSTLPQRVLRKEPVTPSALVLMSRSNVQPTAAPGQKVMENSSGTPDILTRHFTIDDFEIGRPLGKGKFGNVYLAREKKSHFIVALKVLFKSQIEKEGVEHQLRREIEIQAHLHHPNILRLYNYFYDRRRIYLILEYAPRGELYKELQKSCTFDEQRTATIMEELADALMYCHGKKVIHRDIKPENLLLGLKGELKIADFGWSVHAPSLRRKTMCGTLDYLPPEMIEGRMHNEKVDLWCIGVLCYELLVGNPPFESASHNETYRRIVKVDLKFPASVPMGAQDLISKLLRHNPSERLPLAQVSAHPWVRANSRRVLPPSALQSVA
In short: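 Aurora B activity measured as ADP formation via coupled luciferase ADP-Glo luminescence; single-point at 10 μM, triplicate.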

[7] = molecular target: CYP2D6 (Homo sapiens, UniProt P10635); assay: Inhibition of human microsomal CYP2D6 expressed in baculovirus infected BTI-TN-5B1-4 cells at 10 uM incubated for 30 mins by luciferase assay relative to control; type: ADME; in short: as §1
CYP2D6, sequence (P10635 whole entry): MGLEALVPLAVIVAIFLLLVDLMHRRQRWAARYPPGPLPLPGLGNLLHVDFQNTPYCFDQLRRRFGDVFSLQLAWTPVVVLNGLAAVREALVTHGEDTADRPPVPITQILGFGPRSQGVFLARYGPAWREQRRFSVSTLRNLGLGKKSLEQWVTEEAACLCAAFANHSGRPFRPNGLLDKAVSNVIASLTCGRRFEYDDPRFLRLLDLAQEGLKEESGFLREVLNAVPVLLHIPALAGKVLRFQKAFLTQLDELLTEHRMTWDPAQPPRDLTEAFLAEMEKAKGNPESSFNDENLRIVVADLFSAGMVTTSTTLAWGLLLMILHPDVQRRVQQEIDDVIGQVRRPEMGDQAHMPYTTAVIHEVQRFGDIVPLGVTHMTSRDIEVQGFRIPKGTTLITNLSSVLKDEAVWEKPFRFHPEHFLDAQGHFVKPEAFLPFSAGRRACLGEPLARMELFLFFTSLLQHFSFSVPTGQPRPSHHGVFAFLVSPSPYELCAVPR

[8] = molecular target: T3, Pteridine reductase 1 (Leishmania major) (UniProt Q01782); assay: Inhibition of Leishmania major PTR1 at 50 uM using H2B as substrate in presence of NADPH by photometric analysis relative to control
T3 sequence (whole entry): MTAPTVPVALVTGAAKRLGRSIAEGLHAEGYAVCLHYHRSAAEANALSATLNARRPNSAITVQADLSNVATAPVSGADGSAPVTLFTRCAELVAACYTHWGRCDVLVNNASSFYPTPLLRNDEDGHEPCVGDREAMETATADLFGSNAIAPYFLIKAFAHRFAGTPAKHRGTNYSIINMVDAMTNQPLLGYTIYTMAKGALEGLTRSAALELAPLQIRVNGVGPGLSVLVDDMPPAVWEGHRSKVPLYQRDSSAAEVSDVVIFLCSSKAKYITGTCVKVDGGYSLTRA

[9] = molecular target: CYP2C19 (Homo sapiens, UniProt P33261); assay: Inhibition of human microsomal CYP2C19 expressed in baculovirus infected BTI-TN-5B1-4 cells at 10 uM incubated for 30 mins by luciferase assay relative to control; type: ADME; in short: as §1
CYP2C19, sequence (P33261 whole entry): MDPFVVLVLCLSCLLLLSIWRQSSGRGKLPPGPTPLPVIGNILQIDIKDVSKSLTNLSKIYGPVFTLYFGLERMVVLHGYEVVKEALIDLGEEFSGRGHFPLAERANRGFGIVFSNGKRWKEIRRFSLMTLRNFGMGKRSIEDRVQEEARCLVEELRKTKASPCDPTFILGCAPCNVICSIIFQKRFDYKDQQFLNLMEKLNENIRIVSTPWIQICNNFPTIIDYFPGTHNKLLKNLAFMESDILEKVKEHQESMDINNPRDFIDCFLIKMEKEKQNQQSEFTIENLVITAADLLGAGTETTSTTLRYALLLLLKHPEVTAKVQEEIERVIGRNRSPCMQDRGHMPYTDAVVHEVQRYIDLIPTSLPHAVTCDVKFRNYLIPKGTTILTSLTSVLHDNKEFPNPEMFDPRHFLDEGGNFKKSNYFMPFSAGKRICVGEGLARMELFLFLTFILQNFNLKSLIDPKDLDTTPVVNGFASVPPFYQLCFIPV

[10] = Cytotoxicity against human 786-O cells assessed as inhibition of mitochondrial viability at 10 uM after 6 hrs by CMXRos staining based assay relative to control; type: cell-based, 786-0; conditions: read-out: INH
In short: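 Mitochondrial toxicity monitored by MitoTracker Red CMXRos uptake and high-content imaging; compound at 10 μM, triplicate.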

[11] = tested on: Trypanosoma cruzi; assay: Antitrypanosomal activity against Trypanosoma cruzi amastigote form infected in human U2OS cells assessed as parasite growth inhibition at 50 uM after 72 hrs relative to control; type: functional; conditions: for inhibition of growth at 50 µM: read-out: GI
In short: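 U2OS monolayers grown for 24 h, then infected with tissue-derived trypomastigotes of T. cruzi Y strain. Compounds were added 24 h after infection at 50 μM (single-point) or in dose-response, with 72 h exposure. Plates were fixed, stained and analysed by high-content imaging; activity was normalized to infected and non-infected controls. Means of at least two experiments; benznidazole as reference.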

[12] = Cytotoxicity against human THP1 cells assessed as viable cells at 100 uM after 72 hrs by MTT assay relative to control; type: cell-based, THP-1; conditions: read-out: Activity
In short: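 THP-1-derived macrophages exposed to compounds for 72 h, tested at 100 μM or in dose-response; viability read by MTT colorimetric assay.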

[13] = tested on: Trypanosoma brucei; assay: Potentiation of methotrexate-induced antitrypanosomal activity against Trypanosoma brucei Lister 427 bloodstream form at 10 uM after 72 hrs by resazurin dye-based assay; type: functional
[14] = Cytotoxicity against human A549 cells assessed as growth inhibition at 10 uM after 48 hrs by CellTiter-Glo assay relative to control; values are per cent of control; conditions: A549 cells
[15] = tested on: Trypanosoma brucei; assay: Antitrypanosomal activity against Trypanosoma brucei Lister 427 bloodstream form at 10 uM after 72 hrs by resazurin dye-based assay relative to control; type: functional
[16] = tested on: Trypanosoma brucei; assay: Potentiation of methotrexate-induced antitrypanosomal activity against Trypanosoma brucei Lister 427 bloodstream form at 10 uM after 72 hrs by resazurin dye-based assay relative to control; type: functional
[17] = tested on: Leishmania infantum; assay: Antileishmanial activity against Leishmania infantum amastigote form assessed as parasite growth inhibition at 50 uM after 72 hrs by steady-Glo reagent based assay relative to control; type: functional; conditions: read-out: GI
In short: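 Intramacrophage L. infantum amastigotes in THP-1-derived macrophages, tested at 50 μM or in dose-response. Plates held 72 h at 37 °C, 5% CO2. Medium was replaced by PBS, macrophages lysed, and parasites read by Steady-Glo luminescence. High-content imaging gave host cell number, infection ratio (infected/total cells) and parasites per infected cell. Values are means of at least two independent experiments.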

[18] = Cytotoxicity against human U2OS cells assessed as viable cells at 50 uM after 72 hrs by MTT assay relative to control; type: cell-based; conditions: read-out: Activity
[19] = tested on: Trypanosoma brucei; assay: Antitrypanosomal activity against Trypanosoma brucei Lister 427 bloodstream form assessed as parasite growth inhibition at 50 uM after 72 hrs by SYBR Green assay relative to control; type: functional
[20] = Cytotoxicity against human WI38 cells assessed as growth inhibition at 10 uM after 48 hrs by CellTiter-Glo assay relative to control; values are per cent of control; conditions: WI38 cells

| Compound | inhibition at 0.5 h, 10 µM [1] | inhibition [2] | inhibition at 0.5 h, 10 µM [3] | inhibition at 2 h, 10 µM [4] | inhibition at 0.5 h, 10 µM [5] | inhibition at 0.75 h, 10 µM [6] | inhibition at 0.5 h, 10 µM [7] | inhibition [8] | inhibition at 0.5 h, 10 µM [9] | inhibition of growth at 50 µM [11] | other results |
| --- | --- | --- | --- | --- | --- | --- | --- | --- | --- | --- | --- |
| COc1cc(/C=N/NC(N)=S)ccc1O | 7.06% | 9.78% | -9.76% | 6.07% | -7.31% | -0.27% | 22.2% | 9.85% | -20.3% |  |  |
| N/C(S)=N/N=C/c1ccc(Cl)c(Cl)c1 | 76.8% | inactive | -10.6% | -9.32% | 24.3% | -9.56% | 27.3% | 9.38% | -14.9% | 23.1% | cytotoxicity at 6 h, 10 µM [10]: 5.87%; viability at 72 h, 100 µM [12]: 56.4%; PF [13]: 1.36; cell growth (% of control) at 48 h, 10 µM [14]: 100%; Activity [15]: 37.33%; Activity [16]: 84%; inhibition of growth at 50 µM [17]: 17.6%; viability at 72 h, 50 µM [18]: 101%; growth inhibition (GI) [19]: inactive; cell growth (% of control) at 48 h, 10 µM [20]: 107% |
| Nc1nnc(-c2ccc(-c3ccccc3)cc2)s1 |  |  |  |  |  |  |  |  |  | 31.2% |  |
| Nc1nnc(-c2ccc(OCc3ccc(Cl)c(Cl)c3)cc2)s1 |  |  |  |  |  |  |  |  |  | 14.5% |  |
| COc1ccc(-c2nnc(N)s2)cc1OC |  |  |  |  |  |  |  |  |  | 30.2% |  |
| NC(=S)N/N=C/c1ccc(O)cc1 | -5.15% | 19.6% | -24.4% | 7.48% | -21.1% | -5.27% | -3.36% | 18.2% | -42.9% |  |  |
| Nc1nnc(/C=C/c2ccccc2)s1 |  |  |  |  |  |  |  |  |  | 82% |  |
| Nc1nnc(-c2ccc(Cl)c(Cl)c2)s1 |  |  |  |  |  |  |  |  |  | 23.4% |  |
| COc1ccccc1/C=N/NC(N)=S | 29.6% | 5.67% | -23.2% | 5.91% | -19.8% | -16.9% | -8.91% | 9.19% | -52.9% |  |  |
| Nc1nnc(-c2cccc(Br)c2)s1 |  |  |  |  |  |  |  |  |  | 41.6% |  |
| COc1cccc(OC)c1-c1nnc(N)s1 |  |  |  |  |  |  |  |  |  | 27.1% |  |
| NC(=S)N/N=C/c1ccc(O)c(O)c1 | -6.6% | 30.7% | -7.74% | 4.17% | -7.51% | -12.2% | -9.48% | 56.5% | -49.1% |  |  |
| COc1ccc(-c2cccc(-c3nnc(N)s3)c2)cc1OC |  |  |  |  |  |  |  |  |  | 14.6% |  |
| Nc1nnc(-c2ccco2)s1 |  |  |  |  |  |  |  |  |  |  | growth inhibition (GI) [11]: inactive |
| Nc1nnc(-c2cccc(-c3ccccc3)c2)s1 |  |  |  |  |  |  |  |  |  |  | growth inhibition (GI) [11]: inactive |
| COc1cc(-c2nnc(N)s2)cc(OC)c1OC |  |  |  |  |  |  |  |  |  |  | growth inhibition (GI) [11]: inactive |
| Nc1nnc(-c2cccc(-c3ccc4c(c3)OCO4)c2)s1 |  |  |  |  |  |  |  |  |  |  | growth inhibition (GI) [11]: inactive |
| COc1ccc(/C=N/NC(N)=S)cc1OC | -9.14% | 20.1% | -24.4% | 4.1% | -19.2% | -7.72% | -20.5% | 20.7% | -30.2% |  |  |
| Nc1nnc(-c2ccc(O)c(O)c2)s1 |  |  |  |  |  |  |  |  |  | 16.6% |  |
| COc1ccccc1-c1nnc(N)s1 |  |  |  |  |  |  |  |  |  |  | growth inhibition (GI) [11]: inactive |
